Test results reported in article PMC8545458 (Cell reports, 2021).

Tests used:
[1] = test system: SH-SY5Y human neuroblastoma cells stably expressing GLuc-SERCaMP; experiment: GLuc-SERCaMP assay; type: cell-based; settings: 4 h, read-out: EC50, GLuc-SERCaMP secretion in response to thapsigargin
Sprague-Dawley rats = settings: for Bederson’s neurological score: rat, intracerebroventricular 15 min prior to 60 min MCAo, vs vehicle
[2] = CD-1 mice; value for 686 in brain
[3] = test system: C57Bl/6J male mice on high fat diet; experiment: Metabolic testing in Diet Induced Obese; settings: DIO mice, 12 mg/kg i.p. daily; for fasting insulin / insulin resistance index (HOMA-IR): vs vehicle
[4] = test system: UPRE-NLuc reporter in SH-SY5Y cells; experiment: UPRE luciferase reporter assay; type: cell-based, human; settings: compound pre-treatment, then 100 nM thapsigargin
SH-SY5Y cells = experiment: Endogenous SERCaMPs; type: cell-based, human; settings: 20 μM
In short: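 SH-SY5Y cells were seeded at 5×10^4 cells/well in 96-well plates and given 16 h hypoxia plus 24 h normoxia with test compound (20 μM). At reperfusion, medium was fully exchanged to phenol red-free, serum-free esterase buffer (NaCl, KCl, MgCl2, CaCl2, glucose, 20 mM HEPES), collected 8 h later, and mixed 1:1 with 100 μM fluorescein […] substrate ([…]). Fluorescence (ex 465/em 528) was read after 1 h. n=24 wells; two-way ANOVA.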

[5] = test system: SH-SY5Y-GLuc-SERCaMP cells; experiment: SERCaMP assay, acute treatment paradigm; type: cell-based, human; settings: 30 μM compound; 200 nM thapsigargin; measured 8 h after thapsigargin
[6] = test system: SH-SY5Y-GLuc-SERCaMP cells; experiment: Oxygen-glucose deprivation; type: cell-based, human; settings: 16 h hypoxia plus 24 h normoxia; for cell attachment and viability after OGD: drugs added at beginning of OGD
[7] = test system: INS-1 832/13 pTetR TO shWfs1 cells; experiment: Wolfram caspase 3/7 assay; type: cell-based, rat; settings: compounds and doxycycline for 48 h
[8] = test system: primary human skeletal muscle cells; experiment: Human skeletal muscle exodosis assay; type: cell-based; settings: 30-minute pre-treatment; 100 nM thapsigargin, 8 h
In short: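 Primary human myoblasts are grown in DMEM (4.5 g/L glucose) at 37°C and 5.5% CO2. They are plated at 7.3×10^3 cells/well on 3 mg/ml Matrigel-coated 96-well plates. Medium is sampled 4–8 h after thapsigargin. Secreted GLuc-SERCaMP is read as luminescence 8 h after 100 nM thapsigargin, after injecting 8 μM coelenterazine into 5 μl medium. n=11–12 wells per concentration.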

[9] = test system: SH-SY5Y cells transfected with GLuc-ERS constructs; experiment: GLuc-ERS; type: cell-based, human; settings: 20 μM
In short: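 SH-SY5Y cells are reverse-transfected with GLuc-ERS reporter constructs: 5 × 10^4 cells are plated onto the transfection complexes in antibiotic-free medium and grown 48 h. OGD is 16 h hypoxia plus 24 h normoxia, with the test compound added at the start of OGD. GLuc is assayed in medium and lysates with coelenterazine. The secretion index is extracellular/intracellular GLuc. n=9–15 wells.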

[10] = test system: BiP, ERdj4, and ASNS mRNA in SH-SY5Y cells; experiment: ER stress response transcriptional analysis; type: cell-based, human; settings: 30 μM compounds 16 h prior to 4 h 100 nM thapsigargin
In short: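 SH-SY5Y cells were plated at 2.5×10^5 cells/500 μl in 24-well plates. Test compound (30 μM) was given 16 h before a 4 h exposure to 100 nM thapsigargin. Total RNA was isolated with on-column DNA digestion, and 0.5 μg was reverse-transcribed with cDNA diluted 1:20. BiP reports the ATF6 arm. Data are 2^-ddCq (n=6) versus thapsigargin only, by one-way ANOVA with Dunnett's test.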

[11] = test system: BiP/GRP78 protein levels in SH-SY5Y-SERCaMP cells; experiment: BiP immunoblot; type: cell-based, human; settings: 30 μM compounds 16 h prior to 4 h 100 nM thapsigargin
[12] = test system: ER calcium store in SH-SY5Y cells; experiment: GCaMPer ER calcium assay; type: cell-based, human; settings: 16 hour pre-treatment; 50 nM thapsigargin, 30 min
[13] = test system: SH-SY5Y cells stably expressing a constitutively secreted GLuc (SH-SY5Y-GLuc); experiment: SH-SY5Y-GLuc counterscreen; type: cell-based, human; settings: 19 h treatment
In short: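 The counterscreen used SH-SY5Y cells expressing untagged, constitutively secreted Gaussia luciferase in 1536-well plates. Cells were exposed to test compound for 19 h, and GLuc was read from the medium. The ER-to-Golgi transport blocker brefeldin A (19 h) was titrated on each of eight plates as a control (n=2 per concentration).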

[14] = 16 h hypoxia plus 24 h normoxia

Compound | Bederson’s neurological score (Sprague-Dawley rats) | UPRE-NLuc activation [4] | SERCaMP release, compound added 30 min pre- to 2 hours post-thapsigargin [5] | SERCaMP release, compound added 4 hours post-thapsigargin [5] | GLuc-SERCaMP secretion after OGD [6] | cell attachment and viability after OGD [6] | caspase 3/7 activation associated with Wfs1 knockdown [7] | GLuc-SERCaMP release in primary human skeletal muscle cells [8] | effect on ER calcium (GCaMPer fluorescence) [12] | further results
C/C=C(/C)C(=O)O[C@H]1C(C)=C2[C@H]([C@@H]1OC(=O)CCCCCCC)[C@@](C)(OC(C)=O)C[C@H](OC(=O)CCC)[C@@]1(O)[C@H]2OC(=O)[C@@]1(C)O [Thapsigargin] |  |  |  |  |  |  |  |  |  | EC50 [1]: 112 nM
CC(C)C[C@H]1C(=O)N2CCC[C@H]2[C@]2(O)O[C@](NC(=O)[C@@H]3C=C4c5cccc6c5c(c(Br)n6C(=O)C5CC5)C[C@H]4N(C)C3)(C(C)C)C(=O)N12.Cl [analog 686, (6aR,9R)-5-bromo-4-(cyclopropanecarbonyl)-N-((2R,5S,10aS,10bS)-10b-hydroxy-5-isobutyl-2-isopropyl-3,6-dioxooctahydro-8H-oxazolo[3,2-a]pyrrolo[2,1-c]pyrazin-2-yl)-7-methyl-4,6,6a,7,8,9-hexahydroindolo[4,3-fg]quinoline-9-carboxamide, HCl] | significant reduction |  |  |  |  |  |  |  |  | reduction of infarction volume compared with bromocriptine (Sprague-Dawley rats; rat MCAO): more effective than bromocriptine; metabolic conversion to the parent bromocriptine molecule [2]: < 1%
CC(C)C[C@H]1C(=O)N2CCC[C@H]2[C@]2(O)O[C@](NC(=O)[C@@H]3C=C4c5cccc6c5c(c(Br)n6C(=O)NC5CC5)C[C@H]4N(C)C3)(C(C)C)C(=O)N12.Cl [analog 688, (6aR,9R)-5-bromo-N4-cyclopropyl-N9-((2R,5S,10aS,10bS)-10b-hydroxy-5-isobutyl-2-isopropyl-3,6-dioxooctahydro-8H-oxazolo[3,2-a]pyrrolo[2,1-c]pyrazin-2-yl)-7-methyl-6a,7,8,9-tetrahydroindolo[4,3-fg]quinoline-4,9(6H)-dicarboxamide, HCl] | significant reduction |  |  |  |  |  |  |  |  | change in body weight following the first week of injections [3]: did not show; cumulative caloric intake and energy expenditure during the three weeks of treatment [3]: did not show; fasting glucose levels at 4 hours [3]: reduced fasting glucose levels; food intake at the end of the second and third week of injections [3]: did not show; fasting insulin [3]: reduced; insulin resistance index (HOMA-IR) [3]: reduced; metabolic conversion to the parent bromocriptine molecule [2]: no detectable conversion
CC(C)C[C@H]1C(=O)N2CCC[C@H]2[C@]2(O)O[C@](NC(=O)[C@@H]3C=C4c5cccc6[nH]c(Br)c(c56)C[C@H]4N(C)C3)(C(C)C)C(=O)N12 [bromocriptine] | significant reduction | diminished UPRE-NLuc activation | inhibited SERCaMP release | inactive | decreased GLuc-SERCaMP secretion | improved cell attachment and viability | reduced caspase 3/7 activation | partially attenuated GLuc-SERCaMP release | stabilizing effect on ER calcium | thapsigargin-induced secretion of PDI, MANF, and carboxylesterases (SH-SY5Y cells; 0.5 h before or 1 h following 200 nM thapsigargin): reduced thapsigargin-induced secretion of all three proteins; OGD-induced release of carboxylesterases (SH-SY5Y cells; [14]): decreased; thapsigargin-induced release of GLuc-ERS reporter proteins ([9]; 30 min pre-treatment, 200nM thapsigargin 8 h): broadly inhibited thapsigargin-induced release of the reporter proteins; OGD-induced release of GLuc-ERS reporter proteins [9, 14]: broadly reduced the OGD-induced release of the reporter proteins; BiP mRNA levels [10]: reduced expression of BiP; BiP/GRP78 protein levels [11]: reduced thapsigargin-induced accumulation; change in body weight following the first week of injections [3]: significant decrease in body weight; cumulative caloric intake and energy expenditure during the three weeks of treatment [3]: significantly higher; fasting glucose levels at 4 hours [3]: reduced fasting glucose levels; food intake at the end of the second and third week of injections [3]: elevated; glucose excursion AUC in glucose tolerance tests [3]: reduced the glucose excursion AUC; fasting insulin [3]: reduced; insulin resistance index (HOMA-IR) [3]: reduced
C[C@@H]1C[C@@H]([C@H](O)CC2CC(=O)NC(=O)C2)C(=O)[C@@H](C)C1 [cycloheximide] |  |  |  |  |  |  |  |  |  | activity in the SH-SY5Y-GLuc counterscreen [13]: inhibitory activity
O=C1CN(/N=C/c2ccc(-c3ccc([N+](=O)[O-])cc3)o2)C(O)=N1 [dantrolene] |  | inactive | inhibited SERCaMP release | inactive | decreased GLuc-SERCaMP secretion | improved cell attachment and viability |  | partially attenuated GLuc-SERCaMP release |  | 
COc1ccc2c(c1)[C@]13CCCC[C@@H]1[C@H](C2)N(C)CC3 [dextromethorphan] |  | diminished UPRE-NLuc activation | inhibited SERCaMP release | inactive |  |  |  | partially attenuated GLuc-SERCaMP release | no effect | 
COc1ccc([C@@H]2Sc3ccccc3N(CCN(C)C)C(=O)[C@@H]2OC(C)=O)cc1 [diltiazem] |  | inactive | inhibited SERCaMP release | inactive | decreased GLuc-SERCaMP secretion | improved cell attachment and viability | reduced caspase 3/7 activation | partially attenuated GLuc-SERCaMP release | no effect | 
COc1ccc(CCN(C)CCCC(C#N)(c2ccc(OC)c(OC)c2)C(C)C)cc1OC (stereo not drawn) [verapamil] |  | diminished UPRE-NLuc activation | inhibited SERCaMP release | inactive |  |  | reduced caspase 3/7 activation | partially attenuated GLuc-SERCaMP release |  | BiP mRNA levels [10]: reduced expression of BiP
